From ChEMBL document CHEMBL1772969, “Synthesis, structure-activity relationship, and antimalarial activity of ureas and thioureas of 15-membered azalides” (J Med Chem, 2011) come the findings set out here.

Series [1] can be described thus: Apparent volume of distribution during terminal phase in Sprague-Dawley rat at 10 mg/kg, iv and 30 mg/kg, po. Particulars: in vivo, read-out: Vz/F. In kind it is ADME, organism-based. Put shortly:
(§1)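 Male Sprague-Dawley rats (250–300 g), crossover design. Dosed 10 mg/kg iv, then 2-day washout, then 30 mg/kg oral (free base equivalent), formulated in 1%/20% Encapsin (w/v) and saline. Blood sampled up to 24 h and analysed by LC-MS/MS. Clearance and terminal-phase Vd based on blood concentration.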

Series [2] relates to Plasmodium falciparum. In words: Antimalarial activity against chloroquine/pyrimethamine-resistant Plasmodium falciparum W2 after 48 hrs by [3H]hypoxanthine incorporation assay. In kind it is functional, organism-based. In short, it runs like this: (§2)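 [3H]hypoxanthine incorporation assay (Desjardins method, Milhous modification) with 48 h drug exposure. Compounds and controls were 2-fold diluted across 11 concentrations. IC50 was fitted by nonlinear logistic dose-response. Values are averaged where multiple results were generated, with relative errors usually <30%.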

Series [3] is described as follows: Oral bioavailability in Sprague-Dawley rat at 30 mg/kg. In kind it is ADME, organism-based. Conditions: in vivo. Put shortly: as §1
In series [4] the test system is HepG2. In words: Cytotoxicity against human HepG2 cells after 1 to 4 hrs by MTS assay. In kind it is cell-based. Put shortly:
(§3)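 HepG2 and THP-1 cells grown in RPMI 1640 with 10% FBS at 37 °C, 5% CO₂, and passaged twice weekly. Compounds applied as continuous exposure. Viability read by MTS reagent, 1–4 h incubation, absorbance at 490 nm; IC₅₀ derived.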
(Tetrazolium assays rely on reduction of a dye to a coloured formazan, in cell work by metabolically active cells.)

Series [5] in a line: Half life in mouse liver microsomes at 1 uM by LCMS analysis. In kind it is ADME, Microsome. Put shortly:
(§4)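 Compound at 1 μM final with 0.5 mg/mL pooled human or mouse liver microsomes, 1.3 mM NADP, 3.3 mM MgCl₂, 0.1 M PBS pH 7.4. Reaction started with 1 U/mL G6PD, shaken at 37 °C. Aliquots quenched with cold acetonitrile at 0, 10, 20, 30 and 60 min and quantified by LCMS. t₁/₂ taken from log plot of total ion chromatogram area remaining.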
(Liver microsomes are a subcellular fraction often used to study metabolism.)

Series [6] has as its system Plasmodium berghei. Nature of the series: Antiplasmodial activity against Plasmodium berghei KBG-173 infected in mouse assessed as mouse without parasitemia at 960 mg/kg, sc bid for 3 days measured on day 31. It counts as functional, organism-based. On the set-up: dose 960 mg/kg. In short, it runs like this:
(§5)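 P. berghei KBG-173: 5 × 10⁶ infected erythrocytes injected intraperitoneally into male mice (24–30 g); parasitemia 1.0–3.7% by day 3. Oil suspension given subcutaneously twice daily at 160, 40 or 10 mg/kg on days 3–5 postinfection (totals 960/240/60 mg/kg); 4–5 mice per group. Blood films on day 6, then biweekly to day 31; film-negative on day 31 counted as cured.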

Series [7] concerns Plasmodium berghei. In words: Antiplasmodial activity against Plasmodium berghei KBG-173 infected in sc dosed mouse administered bid for 3 days. It counts as functional. In short, it runs like this:
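Male mice (24-30 g) were infected ip with 5 × 10⁶ P. berghei KBG-173-infected erythrocytes. Drug suspended in palm/peanut oil was given sc twice daily on days 3-5 post-infection at 160, 40 or 10 mg/kg per dose, 0.01 mL/g, in groups of 4-5. Blood films were taken day 6, then biweekly to day 31. Mice smear-negative on day 31 were counted cured. CD50 is the daily dose curing 50%.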

The nature of series [8]: Half life in human liver microsomes at 1 uM by LCMS analysis. In kind it is ADME, Microsome. Put shortly:
as §4

A short description of series [9]: Half life in Sprague-Dawley rat at 10 mg/kg, iv and 30 mg/kg, po. Conditions: in vivo. In kind it is ADME, organism-based. Put shortly:
as §1

Series [10] relates to Plasmodium falciparum. Nature of the series: Antimalarial activity against chloroquine-sensitive Plasmodium falciparum D6 after 48 hrs by [3H]hypoxanthine incorporation assay. It counts as functional, organism-based. In short, it runs like this: as §2
Series [11] deals with Plasmodium falciparum. In words: Antimalarial activity against multidrug-resistant Plasmodium falciparum TM91C235 after 48 hrs by [3H]hypoxanthine incorporation assay. It counts as functional, organism-based. Put shortly:
as §2

Series [12] is described as follows: Blood clearance in Sprague-Dawley rat at 10 mg/kg, iv and 30 mg/kg, po. Conditions: whole blood. It counts as ADME, organism-based. Put shortly: as §1
For series [13], the system named is THP-1. In words: Cytotoxicity against human THP1 cells after 1 to 4 hrs by MTS assay. It counts as cell-based. Put shortly:
as §3

Series [14] relates to Plasmodium falciparum. Nature of the series: Ratio of compound IC50 to Azithromycin IC50 for Plasmodium falciparum. In kind it is functional.
Series [15] relates to Plasmodium falciparum. Nature of the series: Antimalarial activity against Plasmodium falciparum after 68 hrs. It counts as functional, organism-based.
Series [16] has as its system Plasmodium berghei. In words: Antiplasmodial activity against Plasmodium berghei KBG-173 infected in mouse assessed as mouse without parasitemia at 240 mg/kg, sc bid for 3 days measured on day 31. It counts as functional, organism-based. Set-up: dose 240 mg/kg. Put shortly: as §5

In brackets after ≈: the same amount, converted by molar mass. Activity calls are given as the source filed them. The rule behind the calls is not given here.

By IC50 is commonly meant the concentration that gives 50% inhibition. Lower therefore signals greater potency in that assay. What is called bioavailability is dose-corrected exposure relative to a reference, in per cent. For orientation: half-life means the time in which the quantity being followed falls by half. Higher therefore signals slow decline. With `CC[C@H]1OC(=O)[C@H](C)[C@@H](O[C@H]2C[C@@](C)(OC)[C@@H](O)[C@H](C)O2)[C@H](C)[C@@H](O[C@@H]2O[C@H](C)C[C@H](N(C)C)[C@H]2O)[C@](C)(O)C[C@@H](C)CN(CCCN(CCC#N)C(=O)Nc2ccc(Cl)cc2Cl)[C@H](C)[C@@H](O)[C@]1(C)O`, in [1], the Vd/F came out at 23.3 L/kg. Also, the IC50 in [2] was found to be 199 nM; in series [4] it was 22000 nM; in [10], 229 nM; in series [11], 123 nM; in [13] it was 15000 nM. The molecule further gave a bioavailability in series [3] of 18.4%. Moreover, the half-life at 1 µM in series [5] and in series [8] was greater than 2 h each time. Also, the result in [6] was Active. In addition, in series [7], the CD50 was found to be 420 mg/kg. Moreover, the half-life in [9] was 41.5 h. The molecule further displayed a clearance in series [12] of 7.7 mL/min/kg.
Consider `CC[C@H]1OC(=O)[C@H](C)[C@@H](O[C@H]2C[C@@](C)(OC)[C@@H](O)[C@H](C)O2)[C@H](C)[C@@H](O[C@@H]2O[C@H](C)C[C@H](N(C)C)[C@H]2O)[C@](C)(O)C[C@@H](C)CN(C)[C@H](C)[C@@H](O)[C@]1(C)O` [AZITHROMYCIN], for which, in series [1], the Vd/F is 20 L/kg. For the same molecule, the IC50 in series [2] was 2290 nM; in [4], greater than 50000 nM; in series [15] it was 0.5 µg/mL (≈ 0.668 µM); in [10] it was 1040 nM; in series [11] it was 2110 nM; in series [13], greater than 50000 nM. Also, the “Ratio IC50” value in series [14] was 88. In [3], this molecule registered a bioavailability of 33%. Also, the half-life at 1 µM in [5] and in series [8] was greater than 2 h each time. For the same molecule, the outcome in series [6] and in series [16] was Active. Moreover, the CD50 in series [7] was 50 mg/kg. In addition, the half-life in [9] was 24 h. The molecule also returned a clearance in [12] of 11 mL/min/kg.
